Measured values as given in ChEMBL document CHEMBL4346667 (Eur J Med Chem, 2019).
Active and inactive are the calls of the source. The rule behind the calls is not given here.

What was measured:
Tubulin (Sus scrofa) [1] = molecular target: T1, Tubulin (Sus scrofa) (UniProt P02554+P02550); experiment: Inhibition of porcine tubulin assembly assessed as tubulin growth inhibition at 2 uM incubated for 30 min by fluorometric analysis; format: protein assay
Method in brief: (§1)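 This was a centrifugation assay of tubulin assembly. Tubulin was held at 4 °C with 0.9 mM GTP and 6 mM MgCl2, and aggregates were removed at 90000 g for 10 min at 4 °C. Ligands at 0.05–2 µM (1% DMSO) were incubated for 30 min at 37 °C. Supernatants and pellets were diluted 1:5, and tubulin was read fluorometrically (ex 280, em 323) against standards. The 50% inhibitory concentration came from inhibition curves, as the mean of three experiments.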

HeLa = experiment: Antiproliferative activity against human HeLa cells assessed as reduction in cell viability after 48 hrs by MTT assay; format: functional, cell-based
Method in brief: (§2)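 Cells grown at 37 °C, 5% CO2; HeLa, HepG2, H8, HL7702 in RPMI 1640 + 10% fetal calf serum, others in high-glucose DMEM + 10% fetal calf serum. Log-phase cells seeded at 4000-12000/well by doubling time. Attached cells were given 10-fold dilutions, 100 µM to 10 nM (DMSO 0.1% v/v), for 48 h. MTT (2 mg/mL) 4 h, formazan in DMSO, A492. IC50 from triplicate means.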

A549 = experiment: Antiproliferative activity against human A549 cells assessed as reduction in cell viability after 48 hrs by MTT assay; format: functional, cell-based; details: A549, 48 h; method in brief: as §2
Tubulin (Homo sapiens) [2] = molecular target: T2, Tubulin (Homo sapiens) (UniProt P68371+Q9H4B7+P0DPH7+P68366+Q13509+Q71U36+P04350+Q3ZCM7+P07437+P68363+Q9BQE3+Q6PEY2+Q13885+Q9BVA1+Q9BUF5); experiment: Inhibition of tubulin polymerization in human HeLa cells assessed as cellular microtubule disorganization and H3 phosphorylation at 500 nM after 24 hrs by immunofluorescence based confocal microscopy; format: cell-based
Method in brief: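 HeLa cells on glass coverslips were treated for 24 h at 25, 250 or 500 nM. They were fixed in 4% paraformaldehyde for 1 h and permeabilised with 0.2% Triton X-100 for 20 min. Anti-α-tubulin (1:50 in 2% BSA) was applied for 1 h at RT, then Alexa Fluor 488 anti-rabbit IgG (1:500) for 1 h, then DAPI for 20 min. Cells were imaged by fluorescence and confocal microscopy.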

Tubulin = experiment: Binding affinity to tubulin (unknown origin) assessed as dissociation constant by SPR analysis; format: protein-complex assay, Homo sapiens
Method in brief: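 Tubulin immobilised to about 800 mDeg. Injected at 60 µL/min for 300 s; PBS with 0.5% DMSO as running buffer. Measured at 25 °C, with dilution-corrected peak areas.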

Tubulin (Sus scrofa) [3] = molecular target: T1, Tubulin (Sus scrofa); experiment: Inhibition of porcine tubulin assembly assessed as tubulin growth inhibition incubated for 30 min by fluorometric analysis; format: protein assay; method in brief: as §1
[4] = Binding affinity to alpha/beta tubulin complex (unknown origin); parameters: species or system Homo sapiens
Method in brief: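 SPR assay: tubulin immobilized up to 800 mDeg (response units). Ligands were diluted two-fold from 80 µM to 2.5 µM in PBS with 0.5% (v/v) DMSO and injected at 60 µL/min for 300 s. Running buffer was PBS with 0.5% DMSO, at 25°C.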

[5] = Antiproliferative activity against human H8 cells assessed as reduction in cell viability after 48 hrs by MTT assay; format: functional, cell-based; method in brief: as §2
L02 = experiment: Antiproliferative activity against human HL7702 cells assessed as reduction in cell viability after 48 hrs by MTT assay; format: functional, cell-based; details: L02, 48 h; method in brief: as §2
MRC5 = experiment: Antiproliferative activity against human MRC5 cells assessed as reduction in cell viability after 48 hrs by MTT assay; format: functional, cell-based; details: MRC5, 48 h; method in brief: as §2
MCF7 [6] = experiment: Antiproliferative activity against human MCF7 cells assessed as reduction in cell viability after 48 hrs by MTT assay; format: functional, cell-based; details: MCF7, 48 h; method in brief: as §2
MCF7 [7] = experiment: Induction of apoptosis in human MCF7 cells at 250 nM after 48 hrs by Annexin V-FITC/propidium iodide staining-based flow cytometric analysis relative to control (reference value: 11.6%); format: functional
Method in brief: (§3)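 MCF7 cells were seeded in 6-well plates and exposed after adhering to graded concentrations for 48 h, in cycles of 6 h on and 6 h off. They were then stained with annexin V (1 µg/mL) and PI (0.5 µg/mL) in Ca2+-enriched binding buffer for 15 min in the dark at room temperature. Flow cytometry recorded 10,000 events, FL1 versus FL2. Apoptosis was taken as early plus late stage, with at least 3 repeats.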

Tubulin (Homo sapiens) [8] = molecular target: T2, Tubulin (Homo sapiens); experiment: Ratio of Kd for PTOX to Kd for test compound for tubulin (unknown origin) by surface plasmon resonance analysis; format: protein-complex assay
Method in brief: (§4)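 SPR binding to immobilised tubulin (up to 800 mDeg) was measured at 25 °C. Compounds were diluted two-fold from 80 to 2.5 µM in PBS with 0.5% DMSO. They were injected at 60 µL/min for 300 s, with PBS containing 0.5% DMSO as running buffer. Kd values came from the titration data.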

Tubulin (Homo sapiens) [9] = molecular target: T2, Tubulin (Homo sapiens); experiment: Ratio of Kd for colchicine to Kd for test compound for tubulin (unknown origin) by surface plasmon resonance analysis; format: protein-complex assay; method in brief: as §4
HepG2 = experiment: Antiproliferative activity against human HepG2 cells assessed as reduction in cell viability after 48 hrs by MTT assay; format: functional, cell-based; details: HepG2, 48 h; method in brief: as §2
HMEC = experiment: Antiproliferative activity against human HMEC cells assessed as reduction in cell viability after 48 hrs by MTT assay; format: functional, cell-based; method in brief: as §2
MCF7 [10] = experiment: Cell cycle arrest in human MCF7 cells assessed as accumulation of cells at G2/M phase at >=250 nM after 24 hrs by propidium iodide double staining based flow cytometric analysis (reference value: 80%); format: functional
Method in brief: (§5)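 Log-phase cells seeded in 6-well plates and, once adhered, treated at 10-1000 nM; incubated in cycles of 6 h on/6 h off up to 48 h. Washed in cold PBS, fixed in 70% ethanol at -20 °C for at least 2 days. Stained with PI (50 µg/mL) 30 min on ice in the dark. 10,000 events on FL2-A vs FL2-W; G1/S/G2/M from DNA modelling. At least three repeats.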

Tubulin (Homo sapiens) [11] = molecular target: T2, Tubulin (Homo sapiens); experiment: Inhibition of tubulin polymerization in human HeLa cells assessed as contracted and rounded cells with disordered abnormal spindles and chromosomal misalignment at 500 nM after 24 hrs by immunofluorescence based confocal microscopy; format: cell-based
Method in brief: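 HeLa cells on glass coverslips were treated for 24 h at 25, 250 or 500 nM. They were fixed in 4% paraformaldehyde for 1 h and permeabilised with 0.2% Triton X-100 for 20 min. Cells were imaged by fluorescence and confocal microscopy.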

MCF7 [12] = experiment: Induction of apoptosis in human MCF7 cells at 100 nM after 48 hrs by Annexin V-FITC/propidium iodide staining-based flow cytometric analysis relative to control (reference value: 11.6%); format: functional; method in brief: as §3
MCF7 [13] = experiment: Induction of apoptosis in human MCF7 cells at 50 nM after 48 hrs by Annexin V-FITC/propidium iodide staining-based flow cytometric analysis relative to control (reference value: 11.6%); format: functional; method in brief: as §3
MCF7 [14] = experiment: Antitumor activity against human MCF7 cells xenografted in BALB/c nude mouse assessed as inhibition of tumor growth at 40 mg/kg administered for a week; format: functional
Method in brief: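 Male BALB/c nude mice, 4 weeks old, 15-20 g. Log-phase MCF-7 cells in DMEM, 0.1 mL of 1×10^6 cells/mL, injected subcutaneously into the hind leg. Calipers twice weekly; at about 90 mm3, groups of 5. Vehicle was isotonic saline plus 0.005% DMSO. Injected at 40 mg/kg for a week; tumour volume recorded daily.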

MCF7 [15] = experiment: Cell cycle arrest in human MCF7 cells assessed as accumulation of cells at G2/M phase at 100 nM after 24 hrs by propidium iodide double staining based flow cytometric analysis; format: functional; method in brief: as §5
MCF7 [16] = experiment: Cell cycle arrest in human MCF7 cells assessed as accumulation of cells at G2/M phase at 250 to 500 nM after 24 hrs by propidium iodide double staining based flow cytometric analysis; format: functional; method in brief: as §5
MCF7 [17] = experiment: Induction of apoptosis in human MCF7 cells at 500 nM after 48 hrs by Annexin V-FITC/propidium iodide staining-based flow cytometric analysis relative to control (reference value: 11.6%); format: functional; method in brief: as §3
MCF7 [18] = experiment: Induction of apoptosis in human MCF7 cells at 10 nM after 48 hrs by Annexin V-FITC/propidium iodide staining-based flow cytometric analysis relative to control (reference value: 11.6%); format: functional; method in brief: as §3

T1 sequence (P02550 whole entry, looked up): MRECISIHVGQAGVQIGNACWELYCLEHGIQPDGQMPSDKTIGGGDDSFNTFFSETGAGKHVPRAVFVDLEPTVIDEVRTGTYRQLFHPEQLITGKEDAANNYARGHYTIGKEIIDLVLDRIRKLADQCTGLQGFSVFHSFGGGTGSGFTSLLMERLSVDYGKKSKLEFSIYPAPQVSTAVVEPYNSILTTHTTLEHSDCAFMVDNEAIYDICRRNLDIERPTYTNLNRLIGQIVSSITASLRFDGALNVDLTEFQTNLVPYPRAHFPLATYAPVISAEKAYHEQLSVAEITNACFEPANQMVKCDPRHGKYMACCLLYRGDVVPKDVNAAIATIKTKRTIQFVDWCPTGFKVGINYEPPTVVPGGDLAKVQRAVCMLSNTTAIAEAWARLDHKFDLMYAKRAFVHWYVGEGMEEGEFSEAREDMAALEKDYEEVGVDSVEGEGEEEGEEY
T1 sequence (P02554 whole entry, looked up): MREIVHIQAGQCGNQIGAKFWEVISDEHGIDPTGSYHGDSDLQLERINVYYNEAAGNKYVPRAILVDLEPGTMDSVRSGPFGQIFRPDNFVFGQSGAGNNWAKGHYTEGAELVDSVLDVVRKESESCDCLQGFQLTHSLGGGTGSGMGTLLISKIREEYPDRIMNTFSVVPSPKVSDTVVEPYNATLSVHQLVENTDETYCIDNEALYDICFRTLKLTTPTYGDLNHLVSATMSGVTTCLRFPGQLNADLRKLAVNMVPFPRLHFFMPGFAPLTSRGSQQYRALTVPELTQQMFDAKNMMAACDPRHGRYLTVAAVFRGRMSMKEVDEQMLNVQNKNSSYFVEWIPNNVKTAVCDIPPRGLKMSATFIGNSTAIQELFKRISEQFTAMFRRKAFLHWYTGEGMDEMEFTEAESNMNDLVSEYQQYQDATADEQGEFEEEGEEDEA

SMILES	inhibition (Tubulin (Sus scrofa) [1])	IC50 (HeLa)	IC50 (A549)	Kd (Tubulin)	GI50 (Tubulin (Sus scrofa) [3])	Ki [4]	IC50 [5]	IC50 (L02)	IC50 (MRC5)	IC50 (MCF7 [6])	Activity (MCF7 [7])	Ratio (Tubulin (Homo sapiens) [8])	Ratio (Tubulin (Homo sapiens) [9])	IC50 (HepG2)	IC50 (HMEC)	inhibition (Tubulin (Homo sapiens) [11])	also measured
COc1cc([C@@H]2c3cc4c(cc3[C@@H](Nc3ccc5[nH]ncc5c3)[C@H]3COC(=O)[C@H]23)OCO4)cc(OC)c1OC	79%	0.2 µM	0.2 µM	9.1 µM	< 0.1 µM	0.06 µM	98.4 µM	50.6 µM	60.8 µM	0.2 µM	60%	2.7	2.2	0.3 µM	81.8 µM	–	inhibition (Tubulin (Homo sapiens) [2]): Active; Activity (MCF7 [10]): 45%
COC(=O)Nc1nc2cc(C(=O)c3cccs3)ccc2[nH]1 [NOCODAZOLE]	–	0.3 µM	0.2 µM	–	–	–	18 µM	13.5 µM	15.3 µM	0.2 µM	–	–	–	0.4 µM	11.5 µM	Active	–
COc1cc([C@@H]2c3cc4c(cc3[C@H](O)[C@H]3COC(=O)[C@H]23)OCO4)cc(OC)c1OC [PODOFILOX]	–	6.9 µM	2.6 µM	–	–	0.27 µM	8.4 µM	5 µM	10.6 µM	2.4 µM	–	–	–	2.4 µM	5.6 µM	Active	–
COc1cc([C@@H]2c3cc4c(cc3[C@@H](Nc3ccc5cc[nH]c5c3)[C@H]3COC(=O)[C@H]23)OCO4)cc(OC)c1OC	88%	0.08 µM	0.08 µM	8.1 µM	< 0.1 µM	0.01 µM	84.5 µM	94.6 µM	69.1 µM	0.07 µM	92.4 - 93%	2.7	2.2	0.1 µM	61.6 µM	Active	Activity (MCF7 [12]): 93.5%; Activity (MCF7 [13]): 20.1%; inhibition in vivo at 40 mg/kg (MCF7 [14]): 89.6%; Activity (MCF7 [15]): 50%; Activity (MCF7 [16]): 90%; Activity (MCF7 [17]): 94.9%; Activity (MCF7 [18]): 10.5%
